From ChEMBL document CHEMBL4513216, “Probing the Open Global Health Chemical Diversity Library for Multistage-Active Starting Points for Next-Generation Antimalarials” (ACS Infect Dis, 2020)

Assay: Toxicity liver stage against HepG2, at 10uM
Type: cell-based
Design: test concentration 10 uM, cell line HepG2-A16-CD81EGFP
Conditions: human, HepG2-A16-CD81EGFP cells; read-out: INHIBITION
Procedure, shortened: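 Uninfected HepG2-A16-CD81EGFP cells, 3 × 10^3 per well, 1536-well, plated on prespotted compound at 10 μM final, parasite-free screening media added to match infected plates; puromycin 10 μM positive, DMSO 0.5% negative; run in parallel with 48 h PbLuc assay at 37 °C, 5% CO2; viability by CellTiter-Glo luminescence, normalized to controls.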

| Compound | cytotoxicity at 10 µM [%] |
| --- | --- |
| Cc1cc(NC(=O)NCC2CCN(C(C)C)C2)no1 (stereo unspecified) | -15.3 |
| COc1ccc(CN2C[C@@H](F)[C@@H](OCc3nc4cnccc4[nH]3)C2)cn1 | 2.08 |
| O=C(Nc1ccccc1)[C@H]1O[C@H](CCN2CCNCC2)CC[C@@H]1O | -7.49 |
| O[C@@H]1C[C@@H](c2nc(-c3ccccc3)no2)N(Cc2ccncc2)C1 | 2.77 |
| COc1ccc(C(=O)Nc2cccc(C(N)=O)c2)c(OC)n1 | -9.2 |
| CSc1ncccc1C(=O)NCc1ccc(N(C)C)cc1 | 4.74 |
| CC(=O)N1N=C(c2cccs2)OC1C(=O)Nc1ccc(C)cc1 (stereo unspecified) | -4.14 |
| C=C(C)COc1ccc(C(CC(=O)OC)c2oc(C)cc(=O)c2O)cc1 (stereo unspecified) | -9.24 |
| CC1CCN(c2ccc(=O)n(CC(=O)NCCc3ccccc3)n2)CC1 | 0.277 |
| COc1ccc(S(=O)(=O)NCC(c2cccn2C)N(C)C)c(C)c1 (stereo unspecified) | 7.78 |
| O=C(NCC1(CO)CC1)c1ccccc1Br | -0.734 |
| Cc1noc(C)c1CN1C[C@@H]2OCCN(Cc3cnn(C)c3)[C@@H]2C1 | -139 |
| O=C(NCC1CC1)c1cc2c(s1)CCN2C(=O)c1cccnc1 | 8.07 |
| Cc1cnc(C(=O)N2CCC3(CC2)CC(c2ccccc2)C(=O)N3)cn1 (stereo unspecified) | 4.9 |
| O=C(c1ccnnc1)N1CCC2(CCN(c3ccsc3)C2=O)C1 (stereo unspecified) | -139 |
| Cn1nc(C#N)c2c1CN(C(=O)c1ccnnc1)CCC2 | -147 |
| CC(C)n1[nH]c(=O)c2c1NC(=O)CC2C1CCCCC1 (stereo unspecified) | -12.9 |
| CC(Cn1cc(Br)cn1)C(=O)Nc1ccncc1 (stereo unspecified) | -2.82 |
| Cc1cccc(N2CCCN=C2NC(=O)c2cccc(Cl)c2)c1 | 6.39 |
| Cc1nnsc1C(=O)NCCNS(=O)(=O)c1cccs1 | 4.29 |
| O=C1CNc2ncnc(NCc3cccs3)c2N1 | 2.99 |
| O=C(CCn1nc(C(F)(F)F)c(Br)c1C1CC1)NN1CCOCC1 | 8.85 |
| CCN(CC)S(=O)(=O)N1CCCC1c1nnc2n1CCN(C)CC2 (stereo unspecified) | 0.45 |

| Compound | cytotoxicity at 10 µM [%] |
| --- | --- |
| O=C(O)[C@@H]1OCC(=O)N(Cc2cccc(Cl)c2)[C@@H]1c1ccccc1 | 3.94 |
| O=C(NCC1(O)COCCN(Cc2cccc(O)c2)C1)c1cnccn1 (stereo unspecified) | -6.49 |
| CC(=O)N1CCC(C(=O)Nc2nnc(C(F)(F)F)[nH]2)CC1 | -3.37 |
| Cc1n[nH]c(-c2ccc(NC(=O)C(C)(C)N3CCN(C)CC3)cc2)n1 | -0.876 |
| Cc1cc(OC(F)F)c(C(=O)NCC(O)c2cccc(F)c2)s1 (stereo unspecified) | -4.3 |
| Cc1ccc(S(=O)(=O)Cc2nnc(C)n2C)cc1 | -2.92 |
| O=C(Nc1cccnc1)C1=Cc2ccccc2OC1 | 4.19 |
| O=C(NCc1cc(-c2ccccc2)no1)NC1CCCCNC1=O (stereo unspecified) | -145 |
| CC(C)c1noc(OCC(=O)N2CCCCC2C)n1 (stereo unspecified) | 1.45 |
| CCc1cnc(CNC(=O)NCCCO)s1 | -5.42 |
| CN1CCc2ccc(NCc3cscn3)cc2C1=O | -2.43 |
| CCc1ccsc1C(=O)NC(Cc1ccccc1)C(N)=O (stereo unspecified) | 9.01 |
| CC(O)(CNc1ccc(Cl)c(C#N)n1)c1ccccc1 (stereo unspecified) | -9.06 |
| Cc1c(C(=O)NC2CCCOc3cc(Cl)ccc32)cnn1C (stereo unspecified) | -0.572 |
| Cc1cnn(C2CN(CCOc3ccc(C#N)cc3)C2)c1 | 1.77 |
| Cc1nc(NC(=O)C(C)N(C)Cc2cccc(C#N)c2)sc1C (stereo unspecified) | -0.506 |
| Cc1c(C(=O)N2CC(C)(C)C2(C)C)nnn1-c1cccc2cnccc12 | 9.68 |
| O=C(CCNc1ncccn1)NCc1ccc(Br)s1 | 6.72 |
| CC(C)Oc1ccc(C(=O)Cn2cnnc2[S+](C)[O-])cc1 (stereo unspecified) | -4.68 |
| COc1ccc(C(=O)O)c(OCC(=O)NC(C)c2ccccc2)c1 (stereo unspecified) | 1.97 |
| O=C(CCNC(=O)N1CCC(c2ccccc2)C1)N1CCCCC1 (stereo unspecified) | -3.41 |
| CS(=O)(=O)NCCC1CCCCN1C(=O)NCCc1ccccn1 (stereo unspecified) | -4.24 |
| CS(=O)(=O)N1CCc2c(cccc2NC(=O)NC2CCCC2)C1 | -6.78 |

| Compound | cytotoxicity at 10 µM [%] |
| --- | --- |
| COc1cccc(OCC(=O)Nc2cc(C)cnc2OC)c1 | -11.4 |
| O=C(COC1CCCC1)NCCCn1nc2ccccn2c1=O | 5.78 |
| Cc1nc(C2CCCN2CC(=O)Nc2c(C)nn(C)c2C)no1 (stereo unspecified) | -3.08 |
| CC(=O)Nc1cccc(CNC(=O)N(C)Cc2ccccc2)c1 | -2.11 |
| CC(C)Oc1ccccc1C(=O)NCCc1nncn1C | -7.71 |
| COc1cccc(NC(=O)N(CCO)C2CCc3ccccc32)c1 (stereo unspecified) | -1.08 |
| CC(C)c1nc2c(n1C)CCN(CCCc1nc3ccccc3o1)C2 | 2.07 |
| CN(Cc1ccc(Br)s1)Cn1nc(-c2ccc(F)cc2)oc1=O | 1.64 |
| CNC(=O)C(NC(=O)c1ccn(C)c(=O)c1)c1ccccc1 (stereo unspecified) | 4.73 |
| Cc1cc(CNC(=O)CC2CN(C(=O)OC(C)(C)C)C2)ccc1F | 4.21 |
| Cn1cnnc1CNC(=O)C1CCCN(Cc2ccccc2)C1 (stereo unspecified) | 3.57 |
| CCC(CNS(=O)(=O)c1c[nH]cn1)Oc1ccccc1F (stereo unspecified) | 7.22 |
| O=C1C(n2nnc(-c3cccs3)n2)CCN1CC(F)(F)F (stereo unspecified) | -0.0198 |
| COC(=O)C1CCCCN1Cc1cccc(C(=O)NCc2ccco2)c1 (stereo unspecified) | -12.5 |
| CCc1nsc(N2CCn3c(nnc3C(F)(F)F)C2)n1 | -0.657 |
| Cc1cc(C)c(CNc2ncnc3ccsc23)c(=O)[nH]1 | 15.9 |
| Cc1c(CNC(=O)Nc2cccc3c2CCN3C)cnn1C | -1.02 |
| CCOCCN1CCN(CCCc2nnnn2-c2ccccc2)CC1 | 6.45 |
| CC(C)c1nsc(N2CCc3sccc3C2)n1 | 20.9 |
| Clc1ccc(CN2CCN(Cn3nccc3-c3cccnc3)CC2)s1 | 8.64 |
| CS(=O)(=O)NCCC(=O)NC1CCc2nccn2C1 (stereo unspecified) | 9.46 |
| COc1cc(C)c(C(C)NC(=O)Nc2nnc(C)s2)cc1OC (stereo unspecified) | 1.03 |
| CCN(CC)C(=O)c1ccc(NC(=O)CNc2ccc(F)cc2Cl)cc1 | -5.31 |

| Compound | cytotoxicity at 10 µM [%] |
| --- | --- |
| CO[C@H]1CN(C(=O)c2ccnnc2)[C@@H]2COC[C@H]12 | 2.83 |
| Cc1cccc(C2CCCN(C(=O)CN3CCCC3=O)C2)c1 (stereo unspecified) | -0.942 |
| OC1(CN2CCc3nnc(Cc4cccnc4)n3CC2)CCCNC1 (stereo unspecified) | 21.7 |
| Cn1cc(C(=O)N2CCCC(c3ncc[nH]3)C2)cn1 (stereo unspecified) | 1.95 |
| Cc1nnsc1CNC(=O)c1ccc2c(c1)nc(N1CCOCC1)n2C | -13.8 |
| Cc1cc(C(=O)NCc2cccnc2N2CCc3ccccc3C2)[nH]n1 | 14.4 |
| COCc1noc(-c2ccc(N(C)Cc3ncccc3C)nc2)n1 | -0.0612 |
| Cc1ccc(C(=O)N2CCC3(CCC(=O)N(C(C)C)C3)CC2)c(O)c1 | 17.5 |
| CCC[C@H]1CN(CCS(C)(=O)=O)C[C@@H]1NC(=O)c1cccnn1 | 3.25 |
| Cn1c(N2CCOCC2)nc2cc(C(=O)N3CCCOCC3)ccc21 | -1.29 |
| O=C(CN1CCCCCC1)NCCSc1cnn[nH]1 | -7.15 |
| Cc1ccc(F)c(OC2(C(=O)O)CCN(C(=O)c3ccco3)CC2)c1 | 5.99 |
| CN(C)CC1(O)CCCN(c2nc(-c3ccccc3)no2)CC1 (stereo unspecified) | -4.6 |
| c1coc(-c2nc(CNC3CCCNC3)no2)c1 (stereo unspecified) | -25.2 |
| Cc1cc(=O)[nH]c(SC(C)C(=O)N2CCC(NS(C)(=O)=O)CC2)n1 (stereo unspecified) | -10.4 |
| c1ccc(-c2nc3c(c(NCCc4c[nH]cn4)n2)CCNC3)cc1 | -123 |
| CC(=O)NCc1ccc(C(=O)N2CCCC2c2cnn(C)c2)s1 (stereo unspecified) | -13.6 |
| N#Cc1ccsc1NC(=O)CCN1CCn2c(nnc2C2CC2)C1 | -5.65 |
| c1cnc(-c2nc(CNC3CCc4ncnn4C3)cs2)nc1 (stereo unspecified) | -5.66 |
| CCCc1n[nH]c(C2CN(Cc3nnc(C4CCC4)o3)CCO2)n1 (stereo unspecified) | -2.42 |
| CC(NC(=O)NCCCc1n[nH]c(N)c1C#N)c1ccc(F)cc1 (stereo unspecified) | -13.7 |
| CCc1noc(C(C)N2CCN(C(=O)CN3CCOCC3)CC2)n1 (stereo unspecified) | -9.17 |
| Cc1nnc(CN(C)C2CCN(Cc3nc4ccccc4n3C)C2)o1 (stereo unspecified) | -10.1 |

| Compound | cytotoxicity at 10 µM [%] |
| --- | --- |
| Cc1cc(NC(=O)CN2CCCC2c2noc(C)n2)n(C)n1 (stereo unspecified) | -2.3 |
| NC(=O)C1CCCN(c2ccc(CNC(=O)c3cc[nH]n3)cc2)C1 (stereo unspecified) | -3.9 |
| COc1ccc(C)cc1C(C)NC(=O)Cn1ccc(=O)n(C)c1=O (stereo unspecified) | -1.59 |
| CS(=O)(=O)NC1CCCN(C(=O)NCc2ccoc2)C1 (stereo unspecified) | -14.9 |
| CC(C)n1nc2c(cc1=O)CN(Cc1nnc(C3CC3)o1)CC2 | -18.8 |
| NC(=O)c1ccc(OCC(=O)N2CCCC(n3cccn3)C2)cc1 (stereo unspecified) | 1.3 |
| CC(C)N1CCC2(CCNCC2)C1=O | -2.98 |
| c1cncc(N2CCCC3(CCN(CCN4CCCC4)CC3)C2)c1 | -2.95 |
| COCC1CC2(CCN(C(=O)c3cncc(C)c3)CC2)CO1 (stereo unspecified) | -155 |
| Cc1cccc(CN2C[C@@H]3COC[C@H](NS(C)(=O)=O)[C@@H]3C2)n1 | -2.6 |
| Cc1cccc(N2CCc3ncc(CNc4ccccn4)n3CC2)n1 | 2.19 |
| Cc1ccc(C(=O)N2CCO[C@H]3[C@H](OCCN(C)C)CC[C@@H]32)o1 | -145 |
| Cc1ccc(CN2CC(C(=O)Nc3ccccc3)C3(CCOCC3)C2)o1 (stereo unspecified) | 0.927 |
| Cn1ccnc1CN1CC[C@H]2CO[C@H](CNc3ncccn3)[C@H]2C1 | -5.81 |
| CCCNC(c1cccnc1)c1ccc(F)c(C)c1 (stereo unspecified) | 0.821 |
| CCN1CCC2(CC1)CC(NC(=O)NC)c1cc(C)ccc12 (stereo unspecified) | -6.01 |
| Cn1cc(N2CC3(CCN(CC4CCOCC4)CC3)OCC2=O)cn1 | -9.29 |
| CC(C)=CCN1C[C@@H]2CC[C@H]1CN(C(=O)Cc1c(C)[nH]c(C)nc1=O)C2 | 2.48 |
| CNc1nc2cn(C3CCCC3)c(=O)c-2c[nH]1 | 7.17 |
